In brackets after ≈: the same amount, converted by molar mass. Activity calls are given as the source filed them. The rule behind the calls is not given here.
What was measured:
[1] = target: T1, DNA gyrase (Escherichia coli) (UniProt P0AES6+P0AES4); assay: Inhibition of Escherichia coli DNA gyrase using relaxed pBAD-GFPuv plasmid DNA as substrate at 1 to 10 uM after 30 mins by agarose gel electrophoresis; assay type: protein-complex assay
[2] = Binding affinity to dA60.dT60 DNA (unknown origin) assessed as change in melting temperature at 10 uM by UV-Vis spectrophotometric analysis
In short: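 Preformed dA60·dT60 duplex (equimolar strands heated 95 °C 15 min in 10 mM sodium cacodylate, 0.1 mM EDTA, 100 mM NaCl, pH 7.0, slowly cooled) at 1 µM duplex with 10 µM ligand (diluted from DMSO stock). Absorbance melting in 1 cm quartz cells, heating 0.2 °C/min, data every 1.0 °C; Tm shift versus ligand-free duplex.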

[3] = test system: Calf thymus DNA; assay: Binding affinity to calf thymus DNA assessed as change in melting temperature relative to control; assay type: nucleic-acid assay; details: Bos taurus
[4] = test system: Enterococcus faecalis; assay: Antibacterial activity against Enterococcus faecalis ATCC 29212 after 24 hrs by microbroth dilution method; assay type: functional; details: ATCC 29212, 24 h
In short: (§1)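 Organisms were grown to log phase in Mueller-Hinton broth at 37 °C with shaking. They were pelleted, resuspended in 0.85% saline to OD625 0.1, and dispensed at a final 5×10^5 CFU/mL per CLSI microbroth dilution. Plates were run in triplicate and incubated 24 h at 37 °C, then OD625 was read. MIC was the lowest concentration giving complete growth inhibition versus untreated controls.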

[5] = test system: Staphylococcus aureus; assay: Antibacterial activity against Staphylococcus aureus ATCC 29213 after 24 hrs by microbroth dilution method; assay type: functional; details: ATCC 29213, 24 h; in short: as §1
[6] = Inhibition of Escherichia coli DNA topoisomerase-1 using supercoiled pBAD-GFPuv plasmid DNA as substrate assessed as prevention of supercoiled DNA template from relaxation after 15 mins by agarose gel electrophoresis
[7] = test system: Escherichia coli; assay: Antibacterial activity against Escherichia coli K-12 after 24 hrs by microbroth dilution method; assay type: functional; details: K-12, 24 h; in short: as §1
[8] = test system: Escherichia coli; assay: Antibacterial activity against Escherichia coli ATCC 25922 after 24 hrs by microbroth dilution method; assay type: functional; details: ATCC 25922, 24 h; in short: as §1
[9] = target: T2, DNA topoisomerase 1 (Homo sapiens) (UniProt P11387); assay: Inhibition of human DNA topoisomerase-1 using supercoiled pBAD-GFPuv plasmid DNA as substrate assessed as prevention of supercoiled DNA template from relaxation at 50 uM after 30 mins by agarose gel electrophoresis relative to control
T2 sequence (whole entry): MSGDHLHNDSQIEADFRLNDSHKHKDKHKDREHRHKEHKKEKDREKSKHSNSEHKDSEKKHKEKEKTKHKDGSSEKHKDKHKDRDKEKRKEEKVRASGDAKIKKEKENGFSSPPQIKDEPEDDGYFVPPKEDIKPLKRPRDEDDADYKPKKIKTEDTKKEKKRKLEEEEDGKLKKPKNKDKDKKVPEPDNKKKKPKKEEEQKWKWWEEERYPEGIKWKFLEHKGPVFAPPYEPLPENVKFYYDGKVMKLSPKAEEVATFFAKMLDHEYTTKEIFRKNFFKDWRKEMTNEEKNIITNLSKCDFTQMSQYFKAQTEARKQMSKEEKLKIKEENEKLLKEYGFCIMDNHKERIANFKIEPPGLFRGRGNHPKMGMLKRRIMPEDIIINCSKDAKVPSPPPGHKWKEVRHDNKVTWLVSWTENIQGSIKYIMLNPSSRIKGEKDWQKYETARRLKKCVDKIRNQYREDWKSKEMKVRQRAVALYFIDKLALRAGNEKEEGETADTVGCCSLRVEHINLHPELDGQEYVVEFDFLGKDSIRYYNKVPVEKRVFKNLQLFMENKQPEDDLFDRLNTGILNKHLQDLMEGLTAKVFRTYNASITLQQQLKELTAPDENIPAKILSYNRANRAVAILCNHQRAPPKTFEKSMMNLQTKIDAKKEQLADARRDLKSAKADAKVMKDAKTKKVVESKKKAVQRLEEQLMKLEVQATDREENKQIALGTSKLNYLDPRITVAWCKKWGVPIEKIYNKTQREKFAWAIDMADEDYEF
In short: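 Human topoisomerase I (2 units) was incubated with 250 ng supercoiled pBAD-GFPuv in 20 mM Tris-HCl pH 7.9, 50 mM KAc, 10 mM Mg(Ac)2, 1 mM DTT and 1 µg/ml BSA, with compound at 10 or 50 µM, for 30 min at 37 °C. After a phenol stop, DNA was resolved on 1% agarose without chloroquine beside a relaxed plasmid marker and stained with ethidium bromide.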

[10] = test system: Staphylococcus aureus; assay: Antibacterial activity against Staphylococcus aureus ATCC 33591 after 24 hrs by microbroth dilution method; assay type: functional; details: ATCC 33591, 24 h; in short: as §1
[11] = test system: DU-145; assay: Cytotoxicity against human DU145 cells after 48 hrs by sulforhodamine B assay; assay type: cell-based; details: DU-145, 48 h
In short: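 DU145 cells were seeded and allowed 24 h to resume growth at 37 °C, 5% CO2. They were treated in triplicate at final 20, 10, 5, 2.5, 1.25, 0.625 and 0.0625 µM for 48 h, alongside untreated and media-only wells. Cells were fixed with cold TCA (16% final) and stained with sulforhodamine B in 1% acetic acid. Bound dye was solubilized in 10 mM Tris base and read at 560 nm to give IC50.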

[12] = target: T3, DNA topoisomerase 1 (Homo sapiens, UniProt P11387); assay: Inhibition of human DNA topoisomerase-1 using supercoiled pBAD-GFPuv plasmid DNA as substrate assessed as prevention of supercoiled DNA template from relaxation after 30 mins by agarose gel electrophoresis
T3 sequence (P11387 whole entry): T2 sequence (whole entry)
In short: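 Compound at 5–50 µM final; 30 min at 37 °C, phenol stop. Read on 1% agarose/TAE gel with ethidium stain. IC50 = concentration at 50% (−) supercoiled DNA by densitometry; mean of ≥3 determinations.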

[13] = Inhibition of Escherichia coli DNA topoisomerase-1 using supercoiled pBAD/Thio plasmid DNA as substrate assessed as prevention of supercoiled DNA from relaxation after 30 mins by agarose gel electrophoresis
[14] = target: T1, DNA gyrase (Escherichia coli); assay: Inhibition of Escherichia coli DNA gyrase using relaxed pBAD-GFPuv plasmid DNA as substrate at 1 to 50 uM after 30 mins by agarose gel electrophoresis; assay type: protein-complex assay
[15] = test system: Pseudomonas aeruginosa; assay: Antibacterial activity against Pseudomonas aeruginosa ATCC 27853 after 24 hrs by microbroth dilution method; assay type: functional; details: ATCC 27853, 24 h; in short: as §1
[16] = target: DNA topoisomerase 2-alpha (Homo sapiens, UniProt P11388); assay: Inhibition of human DNA topoisomerase-2 using supercoiled pBAD-GFPuv plasmid DNA as substrate assessed as prevention of supercoiled DNA template from relaxation after 30 mins by agarose gel electrophoresis
In short: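 Compound at 5–50 µM final; 30 min at 37 °C, phenol stop. Read on 1% agarose/TAE gel with ethidium stain. IC50 = concentration at 50% (−) supercoiled DNA by band intensity; mean of ≥3 determinations.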

Chain of DNA topoisomerase 2-alpha (P11388 whole entry): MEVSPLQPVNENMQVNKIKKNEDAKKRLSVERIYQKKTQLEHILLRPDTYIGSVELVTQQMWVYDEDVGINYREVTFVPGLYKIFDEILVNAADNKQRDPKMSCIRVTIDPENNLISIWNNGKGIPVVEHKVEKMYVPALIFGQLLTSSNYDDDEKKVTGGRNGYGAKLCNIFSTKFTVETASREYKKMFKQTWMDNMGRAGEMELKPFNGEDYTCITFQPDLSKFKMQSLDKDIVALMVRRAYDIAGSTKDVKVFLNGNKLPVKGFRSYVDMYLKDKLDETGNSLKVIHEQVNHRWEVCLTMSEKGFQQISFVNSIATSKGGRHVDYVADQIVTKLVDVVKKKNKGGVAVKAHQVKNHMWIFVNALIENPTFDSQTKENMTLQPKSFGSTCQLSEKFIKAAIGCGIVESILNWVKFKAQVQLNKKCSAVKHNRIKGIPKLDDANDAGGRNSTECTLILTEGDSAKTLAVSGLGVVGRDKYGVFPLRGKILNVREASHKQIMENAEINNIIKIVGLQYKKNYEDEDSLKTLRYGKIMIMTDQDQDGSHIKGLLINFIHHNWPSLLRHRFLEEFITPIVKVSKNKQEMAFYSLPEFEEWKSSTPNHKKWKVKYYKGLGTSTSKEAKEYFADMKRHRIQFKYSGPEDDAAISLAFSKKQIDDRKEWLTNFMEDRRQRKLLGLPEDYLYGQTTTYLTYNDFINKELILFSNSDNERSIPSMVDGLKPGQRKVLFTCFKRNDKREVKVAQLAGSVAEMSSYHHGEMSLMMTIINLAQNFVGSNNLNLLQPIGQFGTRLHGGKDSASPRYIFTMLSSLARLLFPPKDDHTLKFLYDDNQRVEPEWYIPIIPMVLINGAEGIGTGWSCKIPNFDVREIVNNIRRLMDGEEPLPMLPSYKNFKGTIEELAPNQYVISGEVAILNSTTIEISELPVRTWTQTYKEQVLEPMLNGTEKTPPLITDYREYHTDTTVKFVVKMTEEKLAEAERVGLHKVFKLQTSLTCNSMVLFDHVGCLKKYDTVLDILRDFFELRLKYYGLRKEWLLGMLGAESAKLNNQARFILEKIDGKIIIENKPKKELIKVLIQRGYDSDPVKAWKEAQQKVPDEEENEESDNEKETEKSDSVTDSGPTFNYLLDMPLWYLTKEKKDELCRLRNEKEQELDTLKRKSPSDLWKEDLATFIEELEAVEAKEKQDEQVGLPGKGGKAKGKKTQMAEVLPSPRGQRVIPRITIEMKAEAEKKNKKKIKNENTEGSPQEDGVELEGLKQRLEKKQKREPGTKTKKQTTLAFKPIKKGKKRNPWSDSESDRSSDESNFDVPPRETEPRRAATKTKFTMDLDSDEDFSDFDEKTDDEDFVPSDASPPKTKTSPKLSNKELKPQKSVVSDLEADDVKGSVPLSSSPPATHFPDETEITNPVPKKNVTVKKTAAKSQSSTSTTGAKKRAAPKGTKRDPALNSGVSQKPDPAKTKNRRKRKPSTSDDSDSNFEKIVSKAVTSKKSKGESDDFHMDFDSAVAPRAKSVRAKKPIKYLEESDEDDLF

| Structure (SMILES) | inhibition [1] | ΔTm [2] [°C] | ΔTm [3] [°C] | MIC [4] [µg/mL] | MIC [5] [µg/mL] | IC50 [6] [µM] | MIC [7] [µg/mL] | MIC [8] [µg/mL] | inhibition [9] [%] | MIC [10] [µg/mL] | IC50 [11] [µM] | IC50 [12] [µM] | IC50 [13] [µM] | inhibition [14] | MIC [15] [µg/mL] | IC50 [16] [µM] |
| --- | --- | --- | --- | --- | --- | --- | --- | --- | --- | --- | --- | --- | --- | --- | --- | --- |
| C#CCOc1ccc(-c2nc3ccc(-c4nc5ccc(N6CCN(C)CC6)cc5[nH]4)cc3[nH]2)cc1 | inactive | 22.9 | 1 | 16 (≈ 34.6 µM) | 2 (≈ 4.32 µM) | 5.5 | 8 (≈ 17.3 µM) | 8 (≈ 17.3 µM) | 70 | 2 (≈ 4.32 µM) |  |  |  |  |  |  |
| CCOc1ccc(-c2nc3cc(-c4nc5cc(N6CCN(C)CC6)ccc5[nH]4)ccc3[nH]2)cc1 |  | 24.1 |  | 16 (≈ 35.4 µM) | 2 (≈ 4.42 µM) | 29.8 |  | 8 (≈ 17.7 µM) |  | 2 (≈ 4.42 µM) | 4.25 | > 50 |  |  |  |  |
| COc1ccc(-c2nc3cc(-c4nc5cc(N6CCN(C)CC6)ccc5[nH]4)ccc3[nH]2)cc1OC |  |  |  |  |  |  |  |  |  |  |  |  | 3.8 |  |  |  |
| C#CCOCCCCOc1ccc(-c2nc3ccc(-c4nc5ccc(N6CCN(C)CC6)cc5[nH]4)cc3[nH]2)cc1 |  | 23.4 | 1 |  | 2 (≈ 3.74 µM) | 6.63 | 8 (≈ 15 µM) | 8 (≈ 15 µM) | 5 | 2 (≈ 3.74 µM) |  |  |  | inactive | 16 (≈ 29.9 µM) |  |
| CN1CCN(c2ccc3[nH]c(-c4ccc5[nH]c(-c6ccc(O)cc6)nc5c4)nc3c2)CC1 [HOECHST 33258] |  | 24.6 |  | 16 (≈ 37.7 µM) | ≥ 32 | 19.5 |  |  |  | 16 (≈ 37.7 µM) |  | 22.9 |  | inactive |  | 28.9 |
| C#CCCCCOc1ccc(-c2nc3ccc(-c4nc5ccc(N6CCN(C)CC6)cc5[nH]4)cc3[nH]2)cc1 |  | 20.9 | 1 | 4 (≈ 7.93 µM) | 2 (≈ 3.96 µM) | 4.57 | 8 (≈ 15.9 µM) | 8 (≈ 15.9 µM) | 5 | 2 (≈ 3.96 µM) | 2.12 |  |  | inactive | 16 (≈ 31.7 µM) |  |
| C#CCCCCCCCCCOc1ccc(-c2nc3ccc(-c4nc5ccc(N6CCN(C)CC6)cc5[nH]4)cc3[nH]2)cc1 |  | 8 | 1 | 16 (≈ 27.8 µM) |  | 2.47 | 8 (≈ 13.9 µM) |  | 5 |  | > 10 |  |  | inactive |  |  |
